The source made the active and inactive calls. The calls are words filed in the database; no cut-off is given here.

The target in data set [1] is T1, Solute carrier family 2, facilitated glucose transporter member 1 (Homo sapiens) (UniProt P11166).
T1 sequence (whole entry): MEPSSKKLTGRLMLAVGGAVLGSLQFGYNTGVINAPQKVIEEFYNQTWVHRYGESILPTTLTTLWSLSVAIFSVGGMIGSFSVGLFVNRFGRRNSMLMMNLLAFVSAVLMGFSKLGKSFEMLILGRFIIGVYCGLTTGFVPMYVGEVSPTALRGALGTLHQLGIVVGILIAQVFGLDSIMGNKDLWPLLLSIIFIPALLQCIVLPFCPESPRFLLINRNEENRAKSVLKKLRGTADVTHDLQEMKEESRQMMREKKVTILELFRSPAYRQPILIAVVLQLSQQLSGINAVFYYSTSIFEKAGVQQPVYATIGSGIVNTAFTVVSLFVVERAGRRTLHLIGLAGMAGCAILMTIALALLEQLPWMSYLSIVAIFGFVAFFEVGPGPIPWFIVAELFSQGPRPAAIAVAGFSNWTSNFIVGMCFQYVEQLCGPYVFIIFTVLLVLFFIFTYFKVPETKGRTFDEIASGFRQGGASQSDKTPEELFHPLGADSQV
Nature of the data set: Inhibition of GLUT1 in human CCRF-CEM cells assessed as upregulation of GRP78 expression at 10 uM measured after 6 hrs by Western blot analysis. The class given is cell-based. In short, it runs like this: (§1)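 CEM cells were treated with 10 µM for 6 h. Untreated cells were the negative control and staurosporine the positive control. Cells were washed with cold PBS, lysed in Laemmli buffer with protease inhibitors, sonicated and quantified. Blots were blocked 45 min in PBS-Tween-5% milk, with primary antibody 3 h and secondary 1 h at room temperature.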
For orientation: Immunoblotting shows a protein as a band on a membrane.

Data set [2] concerns CCRF-CEM. Nature of the data set: Cell cycle arrest in human CCRF-CEM cells assessed as decrease in accumulation at G0/G1 phase measured after 72 hrs by NIM-DAPI staining based flow cytometry. The data set is classed as functional. In short, it runs like this: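 An asynchronous CEM culture was seeded at 100,000 cells/well in 1 mL complete RPMI and exposed to 10, 25 or 50 μM for 72 h. Controls were untreated cells, DMSO and hydrogen peroxide. Cells were pelleted at 262 g, resuspended, and stained with NIM-DAPI, which permeabilizes and stains DNA in one step. About 100,000 events per sample were read by flow cytometry. Triplicates.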
For orientation: A flow cytometer gives signals particle by particle.

Data set [3] relates to CCRF-CEM. Briefly: Antitumor activity against human CCRF-CEM cells xenografted in SCID mouse assessed as reduction in tumor growth at 50 mg/kg, ip administered daily for 5 days with 2 days interval for 18 days. The data set is classed as functional, organism-based. To be noted: time 18.0 day. The method in brief: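 SCID mice aged 8-10 weeks, in individually ventilated cages on a 12 h light/dark cycle, autoclaved pellets and water ad libitum. 1×10^5 CEM cells were injected on the back to form palpable tumors, which were minced and regrafted. Compound given 50 mg/kg i.p. on days 1-5, 8-12 and 15-18. Saline vehicle group; doxorubicin 20 mg/kg i.p. reference group. n=6 per group. Tumor volume by caliper every two days as (width)² x length/2.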

Data set [4] concerns CCRF-CEM. Nature of the data set: Induction of apoptosis in human CCRF-CEM cells assessed as late apoptotic cells at CC50 measured after 24 hrs by AnnexinV-FITC/propidium iodide staining based flow cytometry analysis relative to control. The data set is classed as functional. The method in brief: (§2)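 CCRF-CEM cells in RPMI with 10% FBS were seeded in 24-well plates, incubated overnight, given fresh medium, then treated for 24 h. Cells were PBS-washed, spun at 500 g for 5 min at 4 °C, and resuspended in ice-cold binding buffer. They were stained with annexin V-FITC and PI for 15 min on ice in the dark, then read by flow cytometry. Untreated cells were the negative control; triplicates.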

Data set [5] in a line: Cytotoxicity against human WBC assessed as cell viability at higher concentration measured after 48 hrs by MTT assay relative to control. The class given is tissue-based. (In general: Tetrazolium dyes change colour on reduction, which living cells bring about.)
For data set [6], the target named is T1, Solute carrier family 2, facilitated glucose transporter member 1 (Homo sapiens). Nature of the data set: Inhibition of GLUT1 in human CCRF-CEM cells assessed as decrease in mTOR phosphorylation at 10 uM measured after 6 hrs by Western blot analysis. The class given is cell-based. The method in brief: as §1
The test system of data set [7] is CCRF-CEM. Briefly: Induction of apoptosis in human CCRF-CEM cells assessed as live cells at CC50 measured after 24 hrs by AnnexinV-FITC/propidium iodide staining based flow cytometry analysis (reference value: 92.15%). The data set is classed as functional. In short, it runs like this: as §2
Data set [8] in a line: Toxicity in SCID mouse assessed as distress at 1000 mg/kg, ip administered as single dose measured within 6 hrs. Particulars: in vivo. The class given is organism-based.
Data set [9] relates to CCRF-CEM. Nature of the data set: Induction of apoptosis in human CCRF-CEM cells assessed as early apoptotic cells at CC50 measured after 24 hrs by AnnexinV-FITC/propidium iodide staining based flow cytometry analysis relative to control. The class given is functional. In short, it runs like this:
as §2

The nature of data set [10]: Selectivity index, ratio of IC50 for human WBC to CC50 for human CCRF-CEM cells. The method in brief: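 Donor blood was layered on HiSep and centrifuged at 400×g for 30 min; mononuclear cells were washed and RBC-lysed to give WBCs. WBCs were seeded overnight at 37 °C, 5% CO2, then exposed to 2.5–100 µM for 48 h. MTT was added for 4 h at 37 °C, formazan was dissolved in DMSO and A570 read. The CEM CC50 came from a 48 h Hoechst/PI imaging assay.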

Data set [11] can be described thus: Toxicity in SCID mouse assessed as distress at 1000 mg/kg, ip administered as single dose. The class given is organism-based. To be noted: in vivo.
For data set [12], the target named is T1, Solute carrier family 2, facilitated glucose transporter member 1 (Homo sapiens). Briefly: Inhibition of GLUT1 in human CCRF-CEM cells assessed as decrease in CDK2 phosphorylation at 10 uM measured after 6 hrs by Western blot analysis. The data set is classed as cell-based. The method in brief: as §1
Data set [13] relates to CCRF-CEM. Briefly: Induction of apoptosis in human CCRF-CEM cells assessed as activation of caspase 3 at 10 uM measured after 6 hrs by Western blot analysis. The class given is functional, cell-based. In short, it runs like this:
as §1

Data set [14] in a line: Cytotoxicity against human WBC assessed as reduction in cell viability measured after 48 hrs by MTT assay. The data set is classed as tissue-based. In short, it runs like this:
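WBCs were isolated from donor blood by HiSep density centrifugation, followed by RBC lysis and PBS washes, and held overnight at 37 °C with 5% CO2. Compound at 2.5–100 μM for 48 h. After two PBS washes, MTT was added for 4 h at 37 °C, formazan was dissolved in DMSO, and absorbance was read at 570 nm. IC50 taken from the dose-response curve.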

Another data set concerns HS27. Nature of the data set: Cytotoxicity against human HS27 cells assessed as cell death at 100 uM measured after 48 hrs by Hoechst 33342/propidium iodide staining based imaging analysis relative to control. To be noted: hs27, 48 h. The method in brief: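 HS-27 fibroblasts in DMEM with 10% FBS and penicillin/streptomycin at 37 °C, 5% CO2, seeded at 3,000 cells/well. Treated 48 h with DMSO-dissolved compound (0.5–100 µM range) in quadruplicate. Hoechst 33342 and PI were added 2 h before imaging, and Hoechst/PI-colocalised nuclei were scored as dead. Controls were DMSO vehicle, H2O2 and untreated cells.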

The species named for the next data set is Homo sapiens. Briefly: Selectivity ratio of IC50 for inhibition of transport activity of human GLUT4 expressed in hexose transporter deficient W4000fgy1 erg4 yeast cells to IC50 for inhibition of transport activity of human GLUT1 expressed in hexose transporter deficient VW4000fgy1 yeast cells. The class given is cell-based. The method in brief: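 GLUT1 (VW4000fgy1) or GLUT4 (VW4000fgy1erg4) hxt0 yeast were grown on maltose and then glucose and resuspended in PBS pH 7.4 at OD600 ~10. Compound was used at 0.1–100 μM, final 1% DMSO. Uptake of 5 mM 14C-glucose over 10 min was stopped with ice-cold quench buffer, filtered and counted by scintillation. IC50 was taken from dose-response curves of three independent measurements.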

For orientation: IC50 means the midpoint of a concentration-inhibition curve. As to `O=C(CN1C(=O)S/C(=C/c2ccco2)C1=O)Nc1nc2ccccc2s1`, the inhibition result in data set [1], in data set [6] and in [12] was “Active” in each case. Moreover, the Activity entry is “Dose-dependent effect” in the data set on CCRF-CEM [2]; 55.87% with CCRF-CEM [4]; more than 62% in data set [5]; 26.14% in the data set with CCRF-CEM [7]; “Non-Toxic” in [8]; 1.38% in the data set on CCRF-CEM [9]. The Activity result in data set [11] was “Toxic”. In addition, the outcome in the data set with CCRF-CEM [3] and with CCRF-CEM [13] was Active. In addition, in data set [10], the “Ratio IC50” value turned out to be 107. Besides, the IC50 in data set [14] was 187 µM.
For the compound `O=C(CN1C(=O)S/C(=C/c2ccco2)C1=O)Nc1ccc(Cl)c(Cl)c1`, the Activity with HS27 worked out at 27.32%. Besides, the Ratio IC50 in the data set filed under Homo sapiens amounted to 10.

For the origin of these results see ChEMBL document CHEMBL4765368, “Structure guided design and synthesis of furyl thiazolidinedione derivatives as inhibitors of GLUT 1 and GLUT 4, and evaluation of their anti-leukemic potential” (Eur J Med Chem, 2020).
